“Also recorded” adds a separate entry of the source. Positions of bridges follow the written chain, without caps; N, C: chain ends. No end group written: not given here.
What was measured:
HMC-1 cells [1] = conditions: ref Ahamed et al., 2004, Ali et al., 2000; cited from earlier work
LAD2 mast cells [2] = assay: Ca^2+ mobilization in LAD2 mast cells; assay type: cell-based, human; conditions: indo-1 AM, C3a 10 nM, E7 1 µM, representative of 3 experiments; for intracellular Ca^2+ mobilization: 355/410 nm, E7S 1 µM, compound 48/80 1 µg/ml
Procedure, shortened: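 LAD2 cells were kept in StemPro-34 with supplements, 2 mM L-glutamine, penicillin, streptomycin and 100 ng/ml SCF, hemi-depleted weekly. Cells at 0.2 × 10^6/ml were loaded with 1 µM indo-1 AM plus 1 µM pluronic F-127 for 30 min at room temperature, washed and resuspended in HEPES-buffered saline. C3a (10 nM) or test peptide (1 µM) was added at marked times. Fluorescence was read at excitation 355 nm and emission 410 nm.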

HA-tagged human MrgX2 = assay: Degranulation of RBL-2H3 cells stably expressing MrgX2; assay type: cell-based; conditions: RBL-2H3 expressing MrgX2; for degranulation: peptides 1 µM, compound 48/80 100 ng/ml or antigen DNP-BSA 30 ng/ml, 30 min, representative of 3 experiments
Procedure, shortened: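 RBL-2H3 cells were nucleofected with HA-tagged receptor plasmid, selected in G418 (1mg/ml) and sorted by anti-HA staining for equivalent expression. 5 × 10^4 cells were primed overnight with mouse anti-DNP IgE (1 µg/ml), washed and stimulated 30 min in 0.1% BSA buffer. Supernatant β-hexosaminidase was read with 1 mM p-nitrophenyl-N-acetyl-β-D-glucosamine (1.5 h, 37°C), stopped with carbonate buffer, A405, as percent of Triton X-100 lysate total.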

[3] = tested on: peripheral blood CD34^+ cell-derived mast cells; conditions: ref Fukuoka et al., 2008, Lappalainen et al., 2007, Oskeritzian et al., 2005, Venkatesha et al., Woolhiser et al., 2004; cited from earlier work
[4] = tested on: rat basophilic leukemia, RBL-2H3 cells; conditions: ref Erdei et al., 2004, Soruri et al., 2008; cited from earlier work
[5] = tested on: bone marrow-derived mast cells; conditions: ref Erdei et al., 2004, Soruri et al., 2008; cited from earlier work
LAD2 mast cells [6] = assay: Degranulation; assay type: cell-based, human; conditions: 30 min, β-hexosaminidase release; for degranulation: different concentrations, 3 – 4 experiments
Procedure, shortened: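 LAD2 cells, kept in StemPro-34 with 100 ng/ml SCF, were seeded at 5 × 10^3 per well overnight with human IgE (1 µg/ml). After washing, they were exposed for 30 min to graded test-compound concentrations in buffer with 0.1% BSA. Released β-hexosaminidase was assayed with 1 mM p-nitrophenyl-N-acetyl-β-D-glucosamine (1.5 h, 37°C), stopped with 0.1 M Na2CO3/NaHCO3, and read at A405. Values are percent of the 0.1% Triton X-100 lysate total, mean ± S.E.M of 3–4 experiments.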

HMC-1 cells [7] = assay: Ca^2+ mobilization in HMC-1 cells; assay type: cell-based, human; conditions: representative of 3 experiments; for intracellular Ca^2+ mobilization: indo-1 AM, 355/410 nm, C3a 10 nM, E7 1 µM, E7S 1 µM, compound 48/80 1 µg/ml
Procedure, shortened: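 HMC-1 cells were grown in IMDM with 10% FCS, 2 mM L-glutamine, penicillin and streptomycin. Cells at 1 × 10^6/ml were loaded with 1 µM indo-1 AM plus 1 µM pluronic F-127 for 30 min at room temperature, then washed and resuspended in HEPES-buffered saline. Stimuli were added sequentially at marked times: C3a 10 nM, test peptide 1 µM, test secretagogue 1 µg/ml. Fluorescence was read at excitation 355 nm and emission 410 nm.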

mast cell = conditions: ref Hartmann et al., 1997; Nilsson et al., 1996; cited from earlier work
HA-tagged human MrgX1 = assay: Degranulation of RBL-2H3 cells stably expressing MrgX1; assay type: cell-based; conditions: RBL-2H3 expressing MrgX1; for degranulation: peptides 1 µM, compound 48/80 100 ng/ml or antigen DNP-BSA 30 ng/ml, 30 min, representative of 3 experiments
C5a receptor = conditions: ref Subramanian, 2011; cited from earlier work
MrgX2 [8] = conditions: requires tryptophan and a positively charged residue; ref Subramanian, 2011; cited from earlier work
MrgX2 [9] = conditions: 2003, cited from earlier work; for structural requirement for MrgX2 activation: ref Robas et al.
C3a receptor [10] = conditions: guinea pig ileum, C3a versus C5a; ref Ember et al., 1991; cited from earlier work
guinea pig platelet = conditions: ref Ember et al., 1991; cited from earlier work
guinea pig skin = conditions: ref Ember et al., 1991; cited from earlier work
C3a receptor [11] = conditions: versus C3a receptor agonist peptide (C3aP), ref Ember et al., 1991; cited from earlier work
[12] = tested on: CD34^+-derived human mast cells; assay: Degranulation; assay type: cell-based; conditions: 30 min, E7 or E7S 1 µM, 3 – 4 experiments
Procedure, shortened: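 Primary mast cells were grown 7–10 weeks from human CD34+ progenitors in StemPro-34 with SCF and IL-6 (100 ng/ml each), plus IL-3 (30 ng/ml) in the first week only. Cells (5 × 10^3 per well) were primed overnight with human IgE (1 µg/ml), washed, and stimulated 30 min in 0.1% BSA buffer with test peptides at 100 nM or 1 µM. β-Hexosaminidase release was measured at 405 nm and expressed as percent of lysate total, mean ± S.E.M of 3–4 experiments.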

[13] = ref Lu et al., 1984; cited from earlier work
[14] = tested on: mock transfected RBL-2H3 cells; assay: Degranulation of mock transfected RBL-2H3 cells; assay type: cell-based, rat; conditions: C3a 100 nM, peptides 1 µM, compound 48/80 100 ng/ml or antigen DNP-BSA 30 ng/ml, 30 min, representative of 3 experiments
Procedure, shortened: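 Rat RBL-2H3 cells, grown in DMEM with 10% FBS and mock-transfected, were seeded at 5 × 10^4 per well and sensitised with anti-DNP IgE (1 µg/ml, 16 h). After washing, they were challenged 30 min in 0.1% BSA buffer with test agents or DNP-BSA antigen. Supernatant β-hexosaminidase was assayed with 1 mM p-nitrophenyl-N-acetyl-β-D-glucosamine (1.5 h, 37°C) at A405, relative to a 0.1% Triton X-100 lysate. Data are representative of 3 experiments.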

MrgX1 = conditions: ref Lembo et al., 2002; Robas et al., 2003; cited from earlier work

**Q.** What does the source list for “C3a: purified human anaphylatoxin C3a, from Complement Technology”?
**A.** Ca^2+ mobilization (HMC-1 cells [1]): responds to C3a for a transient Ca^2+ mobilization; intracellular Ca^2+ mobilization (LAD2 mast cells [2]): induced Ca^2+ mobilization; also recorded: induced rapid Ca^2+ responses in LAD2 cells which peaked within seconds after stimulation; duration/magnitude of Ca^2+ response, C3a versus E7 (LAD2 mast cells [2]): markedly reduced; degranulation by C3a (HA-tagged human MrgX2; C3a (1 µM) in text): did not activate RBL-2H3 cells expressing MrgX1 or MrgX2; also recorded: at concentrations up to 1 µM did not induce degranulation in cells expressing either human MrgX1 or MrgX2; degranulation [3]: induces degranulation; degranulation [4]: does not induce degranulation; degranulation [5]: does not induce degranulation; degranulation (LAD2 mast cells [6]): induced Ca^2+ mobilization and degranulation in a differentiated human mast cell line, LAD2; also recorded: induced a dose-dependent degranulation of LAD2 mast cells; Ca^2+ response to C3a added after E7S or compound 48/80 (HMC-1 cells [7]; C3a 10 nM as second stimulus): fully responsive to C3a; intracellular Ca^2+ mobilization (HMC-1 cells [7]): caused Ca^2+ mobilization in an immature mast cell line, HMC-1; also recorded: induced Ca^2+ mobilization of similar magnitude and duration in HMC-1 cells; mast cell chemoattractant activity (mast cell): one of the most potent mast cell chemoattractants known; degranulation by C3a (HA-tagged human MrgX1; C3a (1 µM) in text): did not activate RBL-2H3 cells expressing MrgX1 or MrgX2; also recorded: at concentrations up to 1 µM did not induce degranulation in cells expressing either human MrgX1 or MrgX2

**Q.** With PMX-53 as the substance, how does the C5a receptor antagonism (C5a receptor) read?
**A.** The C5a receptor antagonism was “potent C5a receptor antagonist”.

**Q.** What about the “activation of human mast cells via MrgX2” value (MrgX2 [8]) of the same substance?
**A.** The value was “activates human mast cells via MrgX2”.

**Q.** Which “structural requirement for MrgX2 activation” value (MrgX2 [9]) does the source give for cortistatin-17 [CST-17] here?
**A.** The value was “both the N-terminal proline and the C-terminal lysine are required for MrgX2 activation”.

**Q.** With WWGKKYRASKLGLAR [E7] as the substance, how does the “intracellular Ca^2+ mobilization” value (LAD2 mast cells [2]) read?
**A.** Its value is “induced Ca^2+ mobilization; also recorded: induced rapid Ca^2+ responses in LAD2 cells which peaked within seconds after stimulation”.

**Q.** What about the “duration/magnitude of Ca^2+ response, C3a versus E7” value (LAD2 mast cells [2]) of the same substance?
**A.** Its value is “prominent and sustained response”.

**Q.** What about the “cross-desensitization of ileum contraction” value (C3a receptor [10]) of the same substance?
**A.** Its value is “cross-desensitized the ability of C3a but not C5a to induce guinea pig ileum contraction”.

**Q.** What about the degranulation (HA-tagged human MrgX2) of the same substance?
**A.** Its degranulation is “activated RBL-2H3 cells expressing MrgX2; also recorded: responded to CST, E7, E7S and compound 48/80”.

**Q.** What about the “increase in guinea pig platelet aggregation activity compared to C3aP” value (guinea pig platelet) of the same substance?
**A.** The value was ~ 1500%.

**Q.** What about the “concentrations required to induce vascular permeability compared to C3aP” value (guinea pig skin) of the same substance?
**A.** The value was “much lower concentrations of E7 were required to induce vascular permeability in guinea pig skin”.

**Q.** And the “potency for mast cell degranulation compared with C3a” value (LAD2 mast cells [6])?
**A.** Its value is “its potency for mast cell degranulation was lower than that of C3a”.

**Q.** And the degranulation (LAD2 mast cells [6])?
**A.** The degranulation was “induced Ca^2+ mobilization and degranulation in a differentiated human mast cell line, LAD2; also recorded: induced a dose-dependent increase in degranulation in LAD2 mast cells”.

**Q.** What about the “intracellular Ca^2+ mobilization” value (HMC-1 cells [7]) of the same substance?
**A.** Its value is “caused Ca^2+ mobilization in an immature mast cell line, HMC-1; also recorded: induced Ca^2+ mobilization of similar magnitude and duration in HMC-1 cells”.

**Q.** What about the “potency relative to C3aP in guinea pigs” value (C3a receptor [11]) of the same substance?
**A.** Its value is 12 –15 fold.

**Q.** What about the “degranulation of primary mast cells” value [12] of the same substance?
**A.** Its value is “these peptides induced degranulation in primary mast cells”.

**Q.** What does the source list for NYITELRRQHARASHLGLAR [C3aP]?
**A.** biological potency compared with natural C3a [13]: expresses biological potency equal to natural C3a; degranulation (LAD2 mast cells [6]): as with LAD2 cells, these peptides induced degranulation; degranulation of primary mast cells [12]: these peptides induced degranulation in primary mast cells

**Q.** What does the source list for “antigen: antigen (DNP-BSA, 30 ng/ml) on anti-DNP specific IgE-primed cells”?
**A.** degranulation (HA-tagged human MrgX2): responded to antigen for degranulation; degranulation [14]: responded to antigen for degranulation; degranulation (HA-tagged human MrgX1): responded to antigen for degranulation

**Q.** Which degranulation (HA-tagged human MrgX2) does the source give for “Pro-[Cys-Lys-Asn-Phe-Phe-Trp-Lys-Thr-Phe-Ser-Ser-Cys]-Lys (disulfide) (PCKNFFWKTFSSCK; disulfide 2-13) [CST, Cortistatin-14]” here?
**A.** Its degranulation is “responded to CST, E7, E7S and compound 48/80”.

**Q.** What about the “ligand of MrgX2” value (MrgX2 [9]; ref Lembo et al., 2002, Robas et al.) of the same substance?
**A.** Its value is “Ligands for MrgX1 and MrgX2 have been identified”.

**Q.** What about the “structural requirement for MrgX2 activation” value (MrgX2 [9]) of the same substance?
**A.** Its value is “both the N-terminal proline and the C-terminal lysine are required for MrgX2 activation”.

**Q.** Which degranulation (HA-tagged human MrgX1) does the source give for “Tyr-Gly-Gly-Phe-Met-Arg-Arg-Val-Gly-Arg-Pro-Glu-Trp-Trp-Met-Asp-Tyr-Gln-Lys-Arg-Tyr-Gly [BAM-22P, Bovine Adrenal Medulla Docosapeptide]” here?
**A.** Its degranulation is “responded only to BAM-22P and compound 48/80 for degranulation”.

**Q.** And the “ligand of MrgX1” value (MrgX1)?
**A.** The value was “Ligands for MrgX1 and MrgX2 have been identified”.

**Q.** With LRAGSRYKKWALKWG [E7S] as the substance, how does the “intracellular Ca^2+ mobilization” value (LAD2 mast cells [2]) read?
**A.** The value was “induced robust and sustained Ca^2+ responses in LAD2 mast cells”.

**Q.** And the degranulation (HA-tagged human MrgX2)?
**A.** Its degranulation is “responded to CST, E7, E7S and compound 48/80”.

**Q.** What about the degranulation (LAD2 mast cells [6]) of the same substance?
**A.** Its degranulation is “also induced mast cell degranulation in a dose-dependent manner”.

**Q.** What about the “intracellular Ca^2+ mobilization” value (HMC-1 cells [7]) of the same substance?
**A.** The value was “did not initiate Ca^2+ responses in this cell line”.

**Q.** What about the “degranulation of primary mast cells” value [12] of the same substance?
**A.** Its value is “these peptides induced degranulation in primary mast cells”.
